Activity data for 2 molecules are collected here from ChEMBL document CHEMBL5712908, “A genome-wide RNAi screen reveals essential therapeutic targets of breast cancer stem cells” (2019).

Assay [1] deals with T1, Splicing factor 3B subunit 2 (Homo sapiens) (UniProt Q13435).
T1 sequence (whole entry): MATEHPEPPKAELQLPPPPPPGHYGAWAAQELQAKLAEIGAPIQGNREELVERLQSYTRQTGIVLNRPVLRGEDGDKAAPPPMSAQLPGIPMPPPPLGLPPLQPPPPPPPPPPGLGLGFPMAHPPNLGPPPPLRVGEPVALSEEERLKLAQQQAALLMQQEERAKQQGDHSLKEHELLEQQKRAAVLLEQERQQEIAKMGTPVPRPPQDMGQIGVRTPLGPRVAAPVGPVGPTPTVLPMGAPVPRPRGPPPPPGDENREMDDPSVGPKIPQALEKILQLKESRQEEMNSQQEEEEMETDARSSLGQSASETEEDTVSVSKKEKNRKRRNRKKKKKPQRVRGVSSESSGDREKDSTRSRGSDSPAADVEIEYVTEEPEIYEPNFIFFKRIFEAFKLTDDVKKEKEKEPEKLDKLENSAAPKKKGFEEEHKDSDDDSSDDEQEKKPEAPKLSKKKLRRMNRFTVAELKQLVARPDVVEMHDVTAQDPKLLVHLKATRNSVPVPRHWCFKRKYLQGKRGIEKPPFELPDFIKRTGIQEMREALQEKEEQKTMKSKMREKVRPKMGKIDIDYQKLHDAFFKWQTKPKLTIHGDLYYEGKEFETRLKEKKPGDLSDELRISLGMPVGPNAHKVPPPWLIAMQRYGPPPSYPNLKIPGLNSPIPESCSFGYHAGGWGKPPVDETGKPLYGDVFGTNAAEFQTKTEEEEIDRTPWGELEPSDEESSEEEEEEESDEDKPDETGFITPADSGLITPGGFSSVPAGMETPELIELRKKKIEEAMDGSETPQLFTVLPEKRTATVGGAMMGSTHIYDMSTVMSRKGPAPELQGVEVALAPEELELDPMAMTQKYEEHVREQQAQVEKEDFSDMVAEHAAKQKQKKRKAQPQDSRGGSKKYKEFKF
Briefly: Inhibition of SF3B2 in human BrCa-MZ-01 cells assessed as K-score by measuring ALDHbr cells by LSR2 cytometer. The format is cell-based. Put shortly:
(§1)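 Cell lines exposed for 72 h in adherent culture to a range of concentrations centred on the MTS-derived IC50. ALDHbr proportion measured by ALDEFLUOR flow cytometry (LSR2). K-score is the linear regression coefficient, on log10-transformed doses, between the untreated condition and the dose predicted to give a 50% decrease or increase in ALDHbr proportion versus control.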

Assay [2] addresses T1, Splicing factor 3B subunit 2 (Homo sapiens). Description: Inhibition of SF3B2 in human SUM149 cells assessed as K-score by measuring ALDHbr cells by LSR2 cytometer. The format is cell-based. Put shortly: as §1
Assay [3] has the same target. Briefly: Inhibition of SF3B2 in human S68 cells assessed as K-score by measuring ALDHbr cells by LSR2 cytometer. The format is cell-based. Put shortly: as §1
For assay [4] the target is unchanged. Briefly: Inhibition of SF3B2 in human MDA-MB-436 cells assessed as K-score by measuring ALDHbr cells by LSR2 cytometer. The format is cell-based. Put shortly:
as §1

For assay [5] the target is unchanged. Briefly: Inhibition of SF3B2 in human SUM159 cells assessed as K-score by measuring ALDHbr cells by LSR2 cytometer. The format is cell-based. Put shortly:
as §1

The next assay relates to SUM149PT. Description: Anticancer activity against human SUM149 cells assessed as ALDHbr cells by LSR2 cytometer (reference value: 6.8%). It is filed as functional. Put shortly:
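Cells continuously exposed to drug for 72 h in adherent culture; single-cell suspensions stained with ALDEFLUOR kit and ALDH-high population measured by flow cytometry (LSR2) against a DEAB control. Residual ALDHbr proportion reported (n = 8), mean ± SD, Student's t-test.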

For assay [6], the target named is Histone-lysine N-methyltransferase EZH2 (Homo sapiens) (UniProt Q15910). Description: Inhibition of EZH2 in human SUM159 cells assessed as increase in ALDHbr cells by LSR2 cytometer (reference value: 4.8%). It is filed as cell-based. Also on record: scale not given: the % may be the effect or the level left. The conditions noted are these: dose 0.0 µM. Put shortly: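 SUM159 cells exposed continuously for 72 h in adherent culture to graded doses centred on the IC50. ALDHbr proportion measured by ALDEFLUOR flow cytometry (LSR2) with DEAB as negative control; n = 10.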
Chain of Histone-lysine N-methyltransferase EZH2 (Homo sapiens) (Q15910 whole entry, looked up): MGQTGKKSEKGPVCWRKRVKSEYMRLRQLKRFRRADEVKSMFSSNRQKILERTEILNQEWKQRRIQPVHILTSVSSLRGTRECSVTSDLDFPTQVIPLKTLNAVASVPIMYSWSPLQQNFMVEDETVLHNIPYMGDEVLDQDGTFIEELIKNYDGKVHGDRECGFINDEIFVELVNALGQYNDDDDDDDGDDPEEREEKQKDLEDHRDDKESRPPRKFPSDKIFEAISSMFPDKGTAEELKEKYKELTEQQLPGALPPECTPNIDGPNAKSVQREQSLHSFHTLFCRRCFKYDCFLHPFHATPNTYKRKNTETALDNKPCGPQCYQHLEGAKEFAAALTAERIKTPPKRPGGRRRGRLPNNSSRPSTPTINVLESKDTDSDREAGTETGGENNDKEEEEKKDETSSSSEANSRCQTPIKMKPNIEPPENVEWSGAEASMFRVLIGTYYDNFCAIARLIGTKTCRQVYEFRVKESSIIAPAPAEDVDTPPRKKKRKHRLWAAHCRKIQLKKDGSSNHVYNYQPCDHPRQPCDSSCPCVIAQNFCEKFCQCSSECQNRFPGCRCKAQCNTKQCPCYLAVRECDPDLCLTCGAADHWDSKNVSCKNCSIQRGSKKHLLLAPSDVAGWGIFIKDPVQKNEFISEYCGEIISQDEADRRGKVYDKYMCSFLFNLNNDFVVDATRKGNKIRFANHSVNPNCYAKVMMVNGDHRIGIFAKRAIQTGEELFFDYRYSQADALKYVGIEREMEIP

With `CO[C@]1(C)C[C@@]2(CO2)[C@H](O)[C@@H](/C=C/C(C)=C/C[C@@H]2O[C@H](C)[C@H](NC(=O)/C=C\[C@H](C)OC(C)=O)C[C@@H]2C)O1`, the Activity in assay [1] was 0.05; in assay [2], -0.19; in assay [3], -0.16; in assay [4] it was -0.15; in assay [5], 0.25.
As for `CCN(CC)c1ccc(C=O)cc1`, the values for the Activity (with SUM149PT; in assay [6]) were 0.3% and 0.2%, respectively.
